The target of series [1] is BRAF (Homo sapiens, UniProt P15056). Put plainly: ATP-biotin probe labeling competition assay on isolated BRAF. The following applies: MEK, KSR1:MEK and KSR2:MEK labeled with 2.5 μM probe (Fig. 4E). Type of series: binding.
In series [2] the test system is mKSR1:MEK1 complex. The following applies: steady-state NanoBRET, 1 μM Tram-bo (Fig. 7A); ref Khan et al., 2020; cited from earlier work. (In BRET a luciferase serves as donor, and the signal depends on an acceptor being close.)
The test system of series [3] is KRAS mutant cell lines. The following applies: ref Khan et al., 2020; cited from earlier work.
In series [4] the target is MEK1-NL (Homo sapiens, UniProt Q02750). Put plainly: NanoBRET tracer build-up. Format: binding. The gist of the method: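 HEK293T cells at ~70% confluence were plated at 200,000 cells/mL and transfected with MEK1-NL alone, MEK1-NL plus mKSR1, or mKSR1-NL, then incubated at least 20 h at 37 °C. The Tram-bo tracer was titrated in each scenario to record BRET, giving an apparent EC50 and maximal BRET signal for each. These set the working tracer concentration above EC50.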

Series [5] concerns mKSR1-NL W781D. The following applies: mKSR1 W781D interface mutant (Fig. 6F); ref Khan et al., 2020; cited from earlier work.
Series [6] concerns the molecule itself. Kind of series: SEC.

MEK1-NL, sequence (Q02750 whole entry): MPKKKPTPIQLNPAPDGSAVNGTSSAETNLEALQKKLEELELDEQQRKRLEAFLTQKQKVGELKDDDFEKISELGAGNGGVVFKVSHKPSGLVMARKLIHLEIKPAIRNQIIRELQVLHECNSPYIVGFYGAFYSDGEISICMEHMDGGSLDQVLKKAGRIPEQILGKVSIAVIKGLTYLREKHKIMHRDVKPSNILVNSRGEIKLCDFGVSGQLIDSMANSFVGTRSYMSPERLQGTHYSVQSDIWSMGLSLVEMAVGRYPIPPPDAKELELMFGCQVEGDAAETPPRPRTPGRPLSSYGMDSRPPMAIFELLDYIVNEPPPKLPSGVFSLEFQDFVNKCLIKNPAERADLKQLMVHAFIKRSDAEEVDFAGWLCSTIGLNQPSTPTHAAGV
BRAF, sequence (P15056 457-717 limits assumed): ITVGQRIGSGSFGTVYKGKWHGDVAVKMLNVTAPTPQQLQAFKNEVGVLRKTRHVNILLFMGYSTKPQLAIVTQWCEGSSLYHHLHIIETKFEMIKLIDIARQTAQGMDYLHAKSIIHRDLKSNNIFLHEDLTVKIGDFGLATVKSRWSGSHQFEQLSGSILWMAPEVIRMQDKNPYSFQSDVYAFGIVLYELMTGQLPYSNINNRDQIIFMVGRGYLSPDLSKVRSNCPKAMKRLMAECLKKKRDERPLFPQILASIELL

As to `CC(C)(C)c1nc(-c2cccc(NS(=O)(=O)c3c(F)cccc3F)c2F)c(-c2ccnc(N)n2)s1` [dabrafenib], the “inhibitor specificity in ATP-biotin competition assay” value in series [1] was “BRAF-specific inhibition”.
`O=C(c1ccc(F)c(F)c1Nc1ccc(I)cc1F)N1CC(O)([C@@H]2CCCCN2)C1` [cobimetinib]: the “apparent IC50 on free MEK1 compared with the mKSR1:MEK1 complex” value in series [2] was “more potent binding to the complex”.
Consider `CNS(=O)(=O)Nc1cccc(-n2c(=O)n(C3CC3)c(=O)c3c(Nc4ccc(I)cc4F)n(C)c(=O)c(C)c32)c1` [trametiglue], for which the “potency of growth inhibition relative to trametinib and other MEKi including CH5126766” value in series [3] is reported as “markedly enhanced”.
Turning to `Cc1c(=O)n(C)c(Nc2ccc(I)cc2F)c2c(=O)n(C3CC3)c(=O)n(-c3cccc(NC(=O)CCOCCOCCNC(=O)CCc4ccc5n4[B-](F)(F)[N+]4=C(c6ccc[nH]6)C=CC4=C5)c3)c12` [Tram-bo], the “fold difference of Tram-bo EC50, MEK1-NL vs the two MEK1–mKSR1 complex scenarios” value in series [4] (MEK1-NL vs mKSR1-NL and MEK1-NL coexpressed with mKSR1 (Fig. 6C)) was ~ 20 times. In series [4] (NanoBRET build-up curves (Fig. 6C)), the “apparent EC50 of Tram-bo” value is “in the nanomolar range”.
Take `CC(=O)Nc1cccc(-n2c(=O)n(C3CC3)c(=O)c3c(Nc4ccc(I)cc4F)n(C)c(=O)c(C)c32)c1` [trametinib]: the “dose-response in KSR-NL assay with W781D mutant” value in series [5] is recorded as “loss of a Trametinib dose-response”.

B1: KSR1 pseudokinase domain [residues 591–899] (domain or fragment, human, UniProt Q8IVT5 591-899, looked up)
chain: PISRKASQTSVYLQEWDIPFEQVELGEPIGQGRWGRVHRGRWHGEVAIRLLEMDGHNQDHLKLFKKEVMNYRQTRHENVVLFMGACMNPPHLAIITSFCKGRTLHSFVRDPKTSLDINKTRQIAQEIIKGMGYLHAKGIVHKDLKSKNVFYDNGKVVITDFGLFGISGVVREGRRENQLKLSHDWLCYLAPEIVREMTPGKDEDQLPFSKAADVYAFGTVWYELQARDWPLKNQAAEASIWQIGSGEGMKRVLTSVSLGKEVSEILSACWAFDLQERPSFSLLMDMLEKLPKLNRRLSHPGHFWKSADI
As to B1, the binding result in series [6] is “binds”.

The record behind these values is article PMC9150438 (Methods in enzymology, 2022).
